Values belong to the molecule of their own block, whether it stands above or below them.
Key:
[1] = molecular target: T1, Neuropeptide Y receptor type 1 (Homo sapiens) (UniProt P25929); assay: Antagonist activity at NPY1 receptor in human HEL cells assessed as inhibition of NPY-induced calcium mobilization by Fura-2 assay; assay type: functional, cell-based
T1 sequence (whole entry): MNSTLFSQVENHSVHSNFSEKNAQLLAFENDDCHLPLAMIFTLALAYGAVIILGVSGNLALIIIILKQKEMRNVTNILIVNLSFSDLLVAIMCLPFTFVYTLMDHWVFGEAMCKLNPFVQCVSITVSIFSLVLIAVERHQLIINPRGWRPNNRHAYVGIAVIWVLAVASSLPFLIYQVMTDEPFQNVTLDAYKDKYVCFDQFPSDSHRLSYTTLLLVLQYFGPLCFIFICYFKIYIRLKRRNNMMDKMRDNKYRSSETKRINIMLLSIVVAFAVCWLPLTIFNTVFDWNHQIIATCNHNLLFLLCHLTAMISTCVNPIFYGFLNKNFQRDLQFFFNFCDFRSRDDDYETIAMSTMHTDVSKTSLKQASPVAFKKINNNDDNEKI

[2] = molecular target: T2, Neuropeptide Y receptor type 1 (Homo sapiens, UniProt P25929); assay: Displacement of [3H]UR-MK114 from NPY1 receptor in human SK-N-MC cells; assay type: cell-based
T2 sequence (P25929 whole entry): T1 sequence (whole entry)
Method in brief: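 Data were fitted with four-parameter sigmoidal curves. IC50 was converted to Ki by Cheng–Prusoff using the radioligand KD. Mean ± SEM of two or three independent experiments. Assay period from solution preparation to read-out was 60–90 min.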

[3] = Distribution coefficient, log D of the compound; assay type: physicochemical; settings: octanol/water
Method in brief: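 Calculated at pH 7.4 by ACD software. Experimental values came from RP-HPLC on a C18 column at 25 °C and 0.30 mL/min, using 10 mM ammonium acetate pH 7.4 versus acetonitrile (5→98% over 30 min). Injection was 2 µL of a 1 mM DMSO solution with diode-array detection. Retention time was calibrated against six reference compounds.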

Structure (SMILES): CCCCCCCCCCCCC#CC#CCCCCCCCCC(=O)NC(=N)NCCC[C@@H](NC(=O)C(c1ccccc1)c1ccccc1)C(=O)NCc1ccc(O)cc1
Kb [1]: 140 nM
Ki ([2]; read-out: Ki): 1500 nM

Structure (SMILES): N=C(NCCC[C@@H](NC(=O)C(c1ccccc1)c1ccccc1)C(=O)NCc1ccc(O)cc1)NC(=O)CCCc1ccc2ccc3cccc4ccc1c2c34
Ki ([2]; read-out: Ki): 270 nM
logD ([3]; read-out: logD): 7.6

Structure (SMILES): N=C(NCCC[C@@H](NC(=O)C(c1ccccc1)c1ccccc1)C(=O)NCc1ccc(O)cc1)NC(=O)CCCn1cc(CO)nn1
Kb [1]: 0.4 nM
Ki ([2]; read-out: Ki): 3 nM
logD ([3]; read-out: logD): 1.8

Structure (SMILES): CCC(=O)NCCNCCNC(=O)CCC(=O)NC(=N)NCCC[C@@H](NC(=O)C(c1ccccc1)c1ccccc1)C(=O)NCc1ccc(O)cc1
logD ([3]; read-out: logD): -0.6

Structure (SMILES): N=C(NCCC[C@@H](NC(=O)C(c1ccccc1)c1ccccc1)C(=O)NCc1ccc(O)cc1)NC(=O)COCCOCCOCC(=O)NCCNC(=O)c1ccc2ccc3cccc4ccc1c2c34
Ki ([2]; read-out: Ki): 59 nM
logD ([3]; read-out: logD): 6

Structure (SMILES): CCCCCCCCCCCCCCCC(=O)NC(N)=NCCC[C@@H](NC(=O)C(c1ccccc1)c1ccccc1)C(=O)NCc1ccc(O)cc1
Ki ([2]; read-out: Ki): 460 nM
logD [3]: 9.4

Structure (SMILES): NC(=NCCC[C@@H](NC(=O)C(c1ccccc1)c1ccccc1)C(=O)NCc1ccc(O)cc1)NC(=O)CCCCCCC(=O)NCCC(=O)O
Ki ([2]; read-out: Ki): 73 nM
logD ([3]; read-out: logD): 0.7

Structure (SMILES): CC(=O)OC[C@@H](OC(C)=O)[C@@H](OC(C)=O)[C@H](OC(C)=O)[C@@H](OC(C)=O)C(=O)NC(N)=NCCC[C@@H](NC(=O)C(c1ccccc1)c1ccccc1)C(=O)NCc1ccc(O)cc1
Ki ([2]; read-out: Ki): 83 nM
logD ([3]; read-out: logD): 3.5

Structure (SMILES): N=C(NCCC[C@@H](NC(=O)C(c1ccccc1)c1ccccc1)C(=O)NCc1ccc(O)cc1)NC(=O)CCC(=O)NCCNC(=O)c1ccc(F)cc1
logD ([3]; read-out: logD): 3.5

Structure (SMILES): N=C(NCCC[C@@H](NC(=O)C(c1ccccc1)c1ccccc1)C(=O)NCc1ccc(O)cc1)NC(=O)CCCCCCC(=O)NCCC(=O)OCc1ccccc1
Kb [1]: 1.1 nM
Ki ([2]; read-out: Ki): 40 nM
logD ([3]; read-out: logD): 4.6

Structure (SMILES): N=C(NCCC[C@@H](NC(=O)C(c1ccccc1)c1ccccc1)C(=O)NCc1ccc(O)cc1)NC(=O)CCC(=O)OC[C@H]1O[C@@H](O)[C@H](O)[C@@H](O)[C@H]1O
Kb [1]: 510 nM
Ki ([2]; read-out: Ki): 41 nM
logD ([3]; read-out: logD): 0.9

Structure (SMILES): N=C(NCCC[C@@H](NC(=O)C(c1ccccc1)c1ccccc1)C(=O)NCc1ccc(O)cc1)NC(=O)c1ccc2ccc3cccc4ccc1c2c34
Ki ([2]; sk-n-mc): Not Active
logD ([3]; read-out: logD): 7.2

Structure (SMILES): N=C(N)NCCC[C@@H](NC(=O)C(c1ccccc1)c1ccccc1)C(=O)NCc1ccc(O)cc1
logD ([3]; read-out: logD): 0.7

Structure (SMILES): CCCCCCCCCCCCCCCC(=O)NC(=N)NCCC[C@@H](NC(=O)C(c1ccccc1)c1ccccc1)C(=O)NCc1ccc(O)cc1
Kb [1]: 170 nM

Structure (SMILES): N=C(NCCC[C@@H](NC(=O)C(c1ccccc1)c1ccccc1)C(=O)NCc1ccc(O)cc1)NC(=O)CCCn1cc(CN)nn1
Kb [1]: 14 nM

Structure (SMILES): CC(=O)OC[C@@H](OC(C)=O)[C@@H](OC(C)=O)[C@H](OC(C)=O)[C@@H](OC(C)=O)C(=O)NC(=N)NCCC[C@@H](NC(=O)C(c1ccccc1)c1ccccc1)C(=O)NCc1ccc(O)cc1
Kb [1]: 110 nM

Structure (SMILES): NCc1cn(CCCC(=O)NC(N)=NCCC[C@@H](NC(=O)C(c2ccccc2)c2ccccc2)C(=O)NCc2ccc(O)cc2)nn1
Ki ([2]; read-out: Ki): 6.7 nM
logD ([3]; read-out: logD): 1.7

Other lines, results leading:

Kb [1]: 230 nM
Ki ([2]; read-out: Ki): 130 nM
logD ([3]; read-out: logD): -0.3
Structure (SMILES): N=C(NCCC[C@@H](NC(=O)C(c1ccccc1)c1ccccc1)C(=O)NCc1ccc(O)cc1)NC(=O)CCCCCCC(=O)NCCN

logD ([3]; read-out: logD): -1.4
Structure (SMILES): N=C(N)NCCNC(=O)CCC(=O)NC(=N)NCCC[C@@H](NC(=O)C(c1ccccc1)c1ccccc1)C(=O)NCc1ccc(O)cc1

Kb [1]: 170 nM
Structure (SMILES): COC(=O)CCNC(=O)CCCCCCC(=O)NC(=N)NCCC[C@@H](NC(=O)C(c1ccccc1)c1ccccc1)C(=O)NCc1ccc(O)cc1

logD ([3]; read-out: logD): -1.8
Structure (SMILES): N=C(NCCC[C@@H](NC(=O)C(c1ccccc1)c1ccccc1)C(=O)NCc1ccc(O)cc1)NC(=O)CCC(=O)NCCNCCN

Ki ([2]; read-out: Ki): 260 nM
logD ([3]; read-out: logD): 2.9
Structure (SMILES): COC(=O)CCNC(=O)CCCCCCC(=O)NC(N)=NCCC[C@@H](NC(=O)C(c1ccccc1)c1ccccc1)C(=O)NCc1ccc(O)cc1

Ki ([2]; read-out: Ki): 0.9 nM
logD ([3]; read-out: logD): 3.9
Structure (SMILES): COC(=O)CCCCCCC(=O)NC(N)=NCCC[C@@H](NC(=O)C(c1ccccc1)c1ccccc1)C(=O)NCc1ccc(O)cc1

Kb [1]: 450 nM
Structure (SMILES): N=C(NCCC[C@@H](NC(=O)C(c1ccccc1)c1ccccc1)C(=O)NCc1ccc(O)cc1)NC(=O)CCCCCCC(=O)NCCC(=O)O

Kb [1]: 18 nM
Ki ([2]; read-out: Ki): 51 nM
logD ([3]; read-out: logD): -0.3
Structure (SMILES): N=C(N)NCCCCCC(=O)NC(=N)NCCC[C@@H](NC(=O)C(c1ccccc1)c1ccccc1)C(=O)NCc1ccc(O)cc1

logD ([3]; read-out: logD): -1.3
Structure (SMILES): N=C(NCCC[C@@H](NC(=O)C(c1ccccc1)c1ccccc1)C(=O)NCc1ccc(O)cc1)NC(=O)CCC(=O)NCCN

Kb [1]: 0.06 nM
Structure (SMILES): COC(=O)CCCCCCC(=O)NC(=N)NCCC[C@@H](NC(=O)C(c1ccccc1)c1ccccc1)C(=O)NCc1ccc(O)cc1

Source: ChEMBL document CHEMBL1221320, “N(G)-Acyl-argininamides as NPY Y(1) receptor antagonists: Influence of structurally diverse acyl substituents on stability and affinity” (Bioorg Med Chem, 2010)
